UCH37 inh – inhibitors of human deubiquitinating enzyme UCH37; Q9Y5K5; purified proteasome/UCH37, Ub-AMC cleavage fluorescence; inhibition, % (concentration not given with the values); actives 0.33% (n = 330,000); AID 588478;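 active = mean inhibition over replicate wells above about 20%, limit read from the data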;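 note: 0% = compound-free wells with enzyme and 100% = wells lacking proteasome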
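Material: human UCH37 enzyme supplied as purified proteasome complex. Measure: % inhibition of Ub-AMC cleavage fluorescence. Medium: pH 7.4 Tris-HCl (50 mM) with ovalbumin, ATP-MgCl2, DTT. Times: 30 min preincubation with enzyme, 25 min cleavage at room temperature. Detection: AMC fluorescence intensity at 355/460 nm.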
PAFAH1B2 FP inh – blocks human PAF acetylhydrolase 1b catalytic subunit 2. inhibition, % at 3.39 µM. recombinant PAFAH1B2, FP-rhodamine activity probe, fluorescence polarization. AID 492953. actives 1.2% (n = 340,000);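 active = inhibition above the mean of all tested compounds plus 3 SD, cut at about 24% in these data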;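 note: 0% = enzyme with DMSO and 100% = wells lacking PAFAH1B2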
Target sequence (P68402 whole entry, looked up): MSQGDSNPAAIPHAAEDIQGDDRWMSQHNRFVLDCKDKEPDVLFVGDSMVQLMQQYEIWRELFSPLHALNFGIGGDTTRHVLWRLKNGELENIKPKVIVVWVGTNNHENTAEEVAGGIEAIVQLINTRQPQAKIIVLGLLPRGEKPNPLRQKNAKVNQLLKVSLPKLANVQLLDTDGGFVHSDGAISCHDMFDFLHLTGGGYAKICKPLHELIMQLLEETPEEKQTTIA
PAFAH2 inh – PAFAH2 (human) inhibition | actives 0.99% (n = 340,000) | recombinant PAFAH2, FP-rhodamine activity probe, fluorescence polarization | Q99487 | inhibition, % at 3.39 µM;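 active = inhibition above the mean over all tested compounds plus 3 SD, cut at about 30% in these data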;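 note: inhibitors block probe labeling of enzyme so polarization drops; 0% = enzyme with DMSO and 100% = wells lacking PAFAH2 protein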
pPAFAH FP inh – pPAFAH (human) enzyme inhibition; Q13093; recombinant pPAFAH, FP-rhodamine probe fluorescence polarization; inhibition, % at 3.39 µM; actives 1.5% (n = 330,000);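 active = inhibition above the mean inhibition across the screen plus 3 SD, cut at about 25% in these data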;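 note: inhibitors block binding of the rhodamine activity-based probe so polarization drops; 0% = enzyme with DMSO and 100% = wells lacking pPAFAH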
Target sequence (Q13093 whole entry, looked up): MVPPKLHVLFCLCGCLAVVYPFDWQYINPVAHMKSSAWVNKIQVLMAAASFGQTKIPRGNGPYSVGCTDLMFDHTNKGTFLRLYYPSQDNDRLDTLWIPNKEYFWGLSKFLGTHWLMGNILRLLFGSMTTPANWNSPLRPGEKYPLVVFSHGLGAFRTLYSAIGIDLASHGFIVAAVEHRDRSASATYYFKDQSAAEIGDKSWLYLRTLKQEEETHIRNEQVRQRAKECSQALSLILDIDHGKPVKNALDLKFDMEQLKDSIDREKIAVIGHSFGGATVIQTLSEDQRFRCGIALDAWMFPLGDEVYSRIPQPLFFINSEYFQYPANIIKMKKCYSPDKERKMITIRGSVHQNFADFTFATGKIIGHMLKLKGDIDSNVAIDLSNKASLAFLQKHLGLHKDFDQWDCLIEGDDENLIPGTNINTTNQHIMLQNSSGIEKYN
GRIN3A LBD mod – NR3A (human) ligand-binding domain modulation | NR3A LBD differential scanning fluorimetry, Tm shift; 0% = protein alone, 100% = glycine-bound protein | actives 2.5% (n = 340,000) | Tm shift relative to glycine control, % at 25 µM;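 active = melting temperature shift of at least 10% of the positive control shift, at one fixed dose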
PAFAH1B3 FP inh – PAFAH1B3 (human) inhibition | Q15102 | inhibition, % at 3.39 µM | recombinant PAFAH1B3, FP-rhodamine probe, fluorescence polarization | actives 0.28% (n = 340,000) | AID 492972;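 active = inhibition above the screen-wide average of all tested compounds plus 3 SD, cut at about 25% in these data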;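 note: 0% = enzyme with DMSO only and 100% = wells lacking PAFAH1B3 protein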
PAFAH2 confirm – confirmation of human PAFAH2 inhibitors. shares compounds with PAFAH2 inh. recombinant PAFAH2, FP-rhodamine activity probe, fluorescence polarization. inhibition, % at 3.39 µM. actives 65% (n = 2,300);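 active = mean inhibition over three repeats above a set limit taken from the earlier primary screen, cut at about 30% in these data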;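 note: inhibitor blocks binding of rhodamine activity probe so polarization falls; 0% = enzyme with DMSO and 100% = wells lacking PAFAH2 protein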
* hit, by the source's call. This is a sample that favours compounds with a hit; in the whole collection about 4.8% have one here.

How did COc1ccc(C=NNc2ccc([N+](=O)[O-])cn2)cc1 do in these assays?
UCH37 inh: 4; PAFAH1B2 FP inh: 1; PAFAH2 inh: -6; GRIN3A LBD mod: 3; PAFAH1B3 FP inh: -2

How did O=C(O)CN1C(=O)/C(=C\c2cc(Br)ccc2OCc2ccc(Cl)cc2)SC1=S do in these assays?
UCH37 inh: 23*; PAFAH1B2 FP inh: 20; PAFAH2 inh: 32*; GRIN3A LBD mod: 4; PAFAH1B3 FP inh: 9; PAFAH2 confirm: 20

How did COc1cccc(/C=C/C(=O)OCC(=O)NC2CC2)c1 do in these assays?
UCH37 inh: -35; PAFAH1B2 FP inh: 1; PAFAH2 inh: 41*; pPAFAH FP inh: 2; GRIN3A LBD mod: 1; PAFAH1B3 FP inh: 9; PAFAH2 confirm: 38*

How did COc1ccc(OCC(=O)Nc2nc3c(s2)CCCC3)cc1 do in these assays?
UCH37 inh: 2; PAFAH1B2 FP inh: 3; PAFAH2 inh: 11; pPAFAH FP inh: 0; GRIN3A LBD mod: -1; PAFAH1B3 FP inh: 10

How did CC1CC1C(=O)OCC(=O)NCc1ccc(Cl)cc1 (centres undefined) do in these assays?
UCH37 inh: 2; PAFAH1B2 FP inh: 6; PAFAH2 inh: 46*; pPAFAH FP inh: 7; GRIN3A LBD mod: 0; PAFAH1B3 FP inh: 1; PAFAH2 confirm: 23

How did O=C(COC(=O)c1c(F)cccc1Cl)NC1CCCCC1 do in these assays?
UCH37 inh: 2; PAFAH1B2 FP inh: 3; PAFAH2 inh: 66*; GRIN3A LBD mod: 1; PAFAH1B3 FP inh: 5; PAFAH2 confirm: 48*

What do the screens show for `Cc1ccc(OCCC(=O)OCC(=O)NC2CCCC2)cc1`?
UCH37 inh: 3; PAFAH1B2 FP inh: 0; PAFAH2 inh: -5; pPAFAH FP inh: 20; GRIN3A LBD mod: 0; PAFAH1B3 FP inh: 1

Results for COc1ccc(NC(=O)/C(C#N)=C\c2ccc(Br)o2)cc1 ?
PAFAH1B2 FP inh: 3; PAFAH2 inh: 5; pPAFAH FP inh: 8; GRIN3A LBD mod: -1; PAFAH1B3 FP inh: 1

How did CC12CCC(C(=O)O)(CC1=NO)C2(C)C (centres undefined) do in these assays?
UCH37 inh: 4

What do the screens show for `Cc1nc(S/C(=C/c2ccc(-c3cccc(Cl)c3)o2)C(=O)O)n[nH]1`?
UCH37 inh: 4; PAFAH1B2 FP inh: 21; PAFAH2 inh: 46*; pPAFAH FP inh: 6; GRIN3A LBD mod: 0; PAFAH1B3 FP inh: 6; PAFAH2 confirm: 32*

What do the screens show for `O=C1CCCC/C=C\C[C@H](CC(=O)N(CCO)Cc2ccccc2)C(=O)N[C@@H](Cc2ccccc2)CO1`?
UCH37 inh: -2; PAFAH1B2 FP inh: 17; PAFAH2 inh: 45*; pPAFAH FP inh: 0; GRIN3A LBD mod: -2; PAFAH1B3 FP inh: 9; PAFAH2 confirm: 28

Results for O=C(O)CN=C(NS(=O)(=O)c1ccc(Cl)cc1)c1ccc(F)cc1 ?
UCH37 inh: 1; PAFAH1B2 FP inh: 5; PAFAH2 inh: 10; pPAFAH FP inh: 1; GRIN3A LBD mod: -1; PAFAH1B3 FP inh: 8

What do the screens show for `O=C(COC(=O)C1CC1)NCc1ccccc1Cl`?
UCH37 inh: -1; PAFAH1B2 FP inh: 5; PAFAH2 inh: 58*; pPAFAH FP inh: 5; GRIN3A LBD mod: 2; PAFAH1B3 FP inh: 0; PAFAH2 confirm: 52*

Results for COc1ccc(C(=O)OCC(=O)NC2CCCCCC2)c(OC)c1 ?
UCH37 inh: 3; PAFAH1B2 FP inh: 4; PAFAH2 inh: 82*; GRIN3A LBD mod: 0; PAFAH1B3 FP inh: 11; PAFAH2 confirm: 78*

Results for CNc1ccc(Br)cc(C(=O)/C=C/c2cccc(Cl)c2Cl)c1=O ?
UCH37 inh: 7; PAFAH1B2 FP inh: 10; PAFAH2 inh: 44*; GRIN3A LBD mod: 5; PAFAH1B3 FP inh: 15; PAFAH2 confirm: 15

What do the screens show for `CC(=O)ON=C(N)c1ccc(-c2csnn2)cc1`?
UCH37 inh: 3

What do the screens show for `Nc1c(S(=O)(=O)c2ccccc2)c2nc3ccccc3nc2n1N=Cc1cccc(O)c1`?
UCH37 inh: -105

What do the screens show for `COc1ccc(NC(=O)COC(=O)c2ccccc2SCC(=O)N2CCCC2)cc1`?
UCH37 inh: 3; PAFAH1B2 FP inh: 0; PAFAH2 inh: 61*; pPAFAH FP inh: 6; GRIN3A LBD mod: 19*; PAFAH1B3 FP inh: 1; PAFAH2 confirm: 62*

Results for C#CCOCCOCCOCCNc1nc(N2CCN(C(=O)CCCCCCCCCCNC(=O)Cn3cc(CCCCCN)nn3)CC2)nc(N2CCN(C(=O)CCCCCCCCCCNC(=O)[C@H](CO)n3cc(CCCCCN)nn3)CC2)n1 ?
UCH37 inh: 2; PAFAH1B2 FP inh: 7; PAFAH2 inh: 2; pPAFAH FP inh: 1; GRIN3A LBD mod: 6; PAFAH1B3 FP inh: 7

Results for O=C(CCNS(=O)(=O)c1ccc(Cl)cc1)OCC(=O)N1CCN(C(=O)c2ccco2)CC1 ?
UCH37 inh: 0; PAFAH1B2 FP inh: 4; PAFAH2 inh: -2; pPAFAH FP inh: 9; GRIN3A LBD mod: 1; PAFAH1B3 FP inh: 3

What do the screens show for `CC(C)(C)SC(=O)CC1NS(=O)(=O)OCC1NC(=O)OCC(Cl)(Cl)Cl` (centres undefined)?
UCH37 inh: 4; PAFAH1B2 FP inh: 4; PAFAH2 inh: 49*; pPAFAH FP inh: -5; GRIN3A LBD mod: -1; PAFAH1B3 FP inh: 5; PAFAH2 confirm: 34*

Results for Cc1nc(/C=[N+](\[O-])C(C)(C)C=NO)n(O)c1C ?
UCH37 inh: 19

Results for CCOc1ccc(C=NNc2nc(N3CCCC3)nc(N3CCCC3)n2)cc1OC ?
UCH37 inh: 4

How did ON=Cc1ccc(-c2cc(Cl)ccc2Cl)o1 do in these assays?
UCH37 inh: 0

Results for O=C(COC(=O)/C=C/c1ccccc1)NC1CCCCC1 ?
UCH37 inh: 0; PAFAH1B2 FP inh: 3; PAFAH2 inh: 76*; pPAFAH FP inh: 9; GRIN3A LBD mod: 1; PAFAH1B3 FP inh: 3; PAFAH2 confirm: 83*

Results for COc1ccc(C(=O)COC(=O)/C=C/c2ccc(S(=O)(=O)Nc3cccc(S(N)(=O)=O)c3)cc2)cc1 ?
PAFAH1B2 FP inh: 2; PAFAH2 inh: 32*; pPAFAH FP inh: -2; GRIN3A LBD mod: 11*; PAFAH1B3 FP inh: 3; PAFAH2 confirm: 19

Results for c1ccc(-c2nc(NCc3cccnc3)c3ccccc3n2)cc1 ?
UCH37 inh: 1; PAFAH1B2 FP inh: 4; PAFAH2 inh: 1; pPAFAH FP inh: 1; GRIN3A LBD mod: -10; PAFAH1B3 FP inh: 12

Results for Oc1ccccc1/C=N/NC(=S)NC1CC2CCC1C2 (centres undefined) ?
PAFAH1B2 FP inh: 11; PAFAH2 inh: 60*; pPAFAH FP inh: 12; GRIN3A LBD mod: -9; PAFAH1B3 FP inh: 6; PAFAH2 confirm: 28

Source: PubChem
